# Screening results as filed in PubChem BioAssay.
# T cruzi inh: blocks replication of Trypanosoma cruzi; T. cruzi beta-gal in NIH3T3, luminescence, 90 h; inhibition, % (test concentration not listed); 300,000 tested, 1.4% active; AID 1885;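 active means mean inhibition across valid replicates above about 55%, limit read from the data; inconclusive means mean below that limit but half or more replicates reach it; inactive means mean below it, under half of replicates reach it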;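 further: signal also drops with host cell toxicity which is not excluded here; 0% = plate median of DMSO wells and 100% = zero luminescence signal; higher percent means less beta-gal luminescence so fewer parasites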
#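 compound dosing = single 50 nL compound addition per well in DMSO | material = NIH/3T3 host cells with β-galactosidase reporter T. cruzi | input = 5,000 host fibroblasts per well | timing = ≥90 h infection period, 3 h prior cell attachment | read-out basis = percent inhibition of parasite-derived β-gal signal | detection = GalScreen β-gal luminescence, detergent lysis, 60 min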
# aSyn UTR inh: MLPCN primary screen, SNCA 5' untranslated region; inhibition, % (tested at 7.5 µM); 300,000 tested, 0.82% active; alpha-synuclein 5'UTR reporter, inhibitor activity; AID 1813; in the data active means inhibition above about 60%; inconclusive means no clear call, values can overlap the other calls;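 further: H4 neuroglioblastoma cells stably carrying SNCA 5'UTR luciferase fusion; 0% = DMSO wells and 100% = positive control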
# CSC inhib: blocks cancer stem cells; cancer stem cell-like cells viability, luminescence; inhibition, % at 7.5 µM; 300,000 tested, 1.1% active; in the data active means inhibition above about 75%; inconclusive means no clear call, values can overlap the other calls; tested in HMLE shEcad cells
# Mdm2 MdmX PPI: human Mdm2/MdmX binding inhibition | O15151+Q00987 | SaOS-2 split-luciferase Mdm2/MdmX complementation, luminescence | inhibition, % at 8 µM | 330,000 tested, 3% active | AID 485346;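 active means inhibition of at least 50% at 8 µM in the primary screen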
# SKKanGAS inh: blocks kanamycin growth of S. pyogenes SKKanGAS strain; 300,000 tested, 1.3% active; BacTiter-Glo, 6 h; AID 1662; inhibition, % at 7.5 µM;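 active means mean replicate score, as percent of positive control median, at least 50; inconclusive means mean below 50 but one replicate at or above 50; inactive means mean and every replicate below 50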;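 further: strain carries kanamycin resistance gene driven by streptokinase promoter and grows in 40 µg/ml kanamycin; loss of luminescence reflects streptokinase promoter inhibition or plain growth inhibition; 0% = median of DMSO wells and 100% = positive control at its reference dose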
# Mdm2 MdmX conf: human Mdm2/MdmX binding inhibition, confirmed | 10,000 tested, 55% active | shares compounds with Mdm2 MdmX PPI | luminescent assay | inhibition, % at 8 µM; in the data active means inhibition above about 40%
# Full FLuc ctr: inhibits full-length luciferase, flagging false Mdm2/MdmX hits. shares compounds with Mdm2 MdmX PPI. inhibition, % at 8 µM. SaOS-2 full-length luciferase counterscreen, luminescence. 6,200 tested, 77% active;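 active means mean inhibition at 8 µM reaching about 37%, which flags the compound as non-specific, limit read from the data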;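 further: p53-null SaOS-2 cells with luciferase driven by a doxycycline-inducible promoter; compound on cells about two nights before reading with doxycycline added after day one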
# Starred values were filed as active, the others as inactive; u = inconclusive; x = no result shown. The list is not random: actives were taken first. Their share in the collection is about 5.4%.
SMILES,T cruzi inh,aSyn UTR inh,CSC inhib,Mdm2 MdmX PPI,SKKanGAS inh,Mdm2 MdmX conf,others
Cc1ccc(C(=O)C[n+]2cc(-c3ccc(C)cc3)n3c2CCCCC3)cc1,69*,5,10,53*,13,54*,Full FLuc ctr=48*
Cc1ccc(NC(=O)c2nc[nH]c2C(=O)NCCCCNC(=O)c2[nH]cnc2C(=O)Nc2ccc(C)cc2)cc1,x,x,x,80*,x,21,
CCCCCCC(=O)N1C/C=C\C(c2ccc(OC)cc2)N(Cc2ccc(F)cc2)C(=O)[C@H]1Cc1ccccc1 (stereo not given in full),37,47,35,72*,31,40,Full FLuc ctr=62*
CCOc1ccccc1N(CC(=O)Nc1ccccc1C(=O)N1CCCC1)S(C)(=O)=O,-3,-9,-4,15,-4,x,
Cc1cccc(N2CCN(C(=O)c3cc(S(=O)(=O)N4CCCC4)cn3C)CC2)c1C,-9,35,50,55*,-11,58*,Full FLuc ctr=49*
COc1ccc(-c2nnn(Cc3ccccc3)n2)cc1OC,13,-23,-14,17,8,x,
CC(C)c1nnc(NC(=O)CCS(=O)(=O)c2nc(-c3cccs3)cc(C(F)(F)F)n2)s1,-18,-54,45,95*,-10,44*,Full FLuc ctr=63*
CCOC(=O)C1CCN(c2cc3c(cc2NC(=O)c2cc(OC)ccc2Br)n(C)c(=O)n3C)CC1,9,-19,3,4,21,x,
C=CCN1C(=O)C(O)(CC(=O)c2ccco2)c2cc(Br)ccc21 (stereo not given),-15,-15,30,59*,-5,35,
O=C(c1cccc(S(=O)(=O)N2CCCCC2)c1)N1CCN(S(=O)(=O)c2ccc(F)cc2)CC1,14,18,-14,19,-2,x,
C=CCC[C@H](Cc1ccc(F)cc1)C(=O)O[C@H](CNC(=O)[C@@H](CC=C)CC(=O)N(CCO)Cc1ccccc1)c1ccccc1,x,x,97*,63*,x,32,
OCc1ccc(O)c2ncccc12,48,66*,-3,86*,5,82*,Full FLuc ctr=43*
COc1cc(NC(=O)c2cc3ccccc3cc2O)c(OC)cc1Cl,-1,-12,76*,100*,17,91*,Full FLuc ctr=42*
CN(C(=O)COC(=O)/C=C/c1ccc2ccccc2n1)c1c(N)n(Cc2ccccc2)c(=O)[nH]c1=O,x,x,x,26,x,x,
Cc1ccc(OCC(=O)NC(=S)Nc2ccccn2)c(Br)c1,1,39,-7,25,8,x,
CCCCCN(C(=O)CCC(=O)OCCOc1cccc(C)c1)c1c(N)n(CCCC)c(=O)[nH]c1=O,11,-6,-7,29,1,x,
COc1ccc(-n2nc3c(N4CCC(C(=O)NCC(C)c5ccccc5)CC4)nnc(C)c3c2C)cc1 (stereo not given),46,3,-3,70*,14,7,
CCn1c(=O)c(C(=O)Nc2ccccc2S(N)(=O)=O)c(O)c2ccccc21,-3,-39,x,56*,-1,3,
O=C(CNC(=O)c1ccco1)OCc1ccccc1F,x,x,x,1,x,x,
C/C=C(\C)CN1CCC(n2nccc2NC(=O)c2ccc3c(c2)OCO3)CC1,36,3,3,9,20,x,
O=C(COc1ccc(C(=O)NCCc2ccccc2)cc1)Nc1ccccc1,-2,-8,-2,-21,-4,x,
O=C(O)COC(=O)Cc1ccccc1Nc1c(Cl)cccc1Cl,-8,19,-10,19,1,x,
On1onc2c3cc(-c4ccccc4)nc3ccc21,x,x,0,69*,x,58*,Full FLuc ctr=65*
CCCCC1C(=O)N(c2ccccc2)N(c2ccc(O)cc2)C1=O (stereo not given),x,x,33,98*,x,36,Full FLuc ctr=8
Cc1ccc(Cc2c(C)c(C#N)c3[nH]c4ccccc4n3c2=O)cc1,13,23,32,65*,1,55*,Full FLuc ctr=36
SMILES,T cruzi inh,aSyn UTR inh,CSC inhib,Mdm2 MdmX PPI,SKKanGAS inh,Mdm2 MdmX conf,others
O=C(NCCc1ccccc1)c1ccc2c(=O)[nH]c3c(C(=O)NCC4CCCO4)sc(=S)n3c2c1 (stereo not given),-6,6,-14,-2,44,x,
O=C(Nc1ccc(Cl)c(C(F)(F)F)c1)NC1CC2CCCC(C1)N2Cc1ccccc1 (stereo not given),53,47,u,83*,-6,52*,Full FLuc ctr=60*
COc1ccc(CN2C(=NC(=O)C3CC3)SC3CS(=O)(=O)CC32)cc1OC (stereo not given),8,-4,-2,0,-6,x,
CC1(C)CC(=O)C2=C(C1)NC1=C(C(=O)c3ccccc31)C2c1ccc(Cl)cc1 (stereo not given),31,7,44,58*,32,17,
CNc1ccccc1C(=O)OC(C)C(=O)Nc1ccc(Cl)cn1 (stereo not given),-6,5,1,91*,22,83*,Full FLuc ctr=113*
c1cc(CSc2nnc(-c3ccc4c(c3)OCO4)o2)ccn1,9,-86,-2,-71,-3,x,
Cc1[nH]c2ccccc2c1C(=O)CSc1nc2ccccc2c(=O)n1CCCN1CCOCC1,32,-67,8,59*,-2,15,
c1ccc(-c2nc3nc4ccccc4nc3n2Cc2ccco2)cc1,5,-106,8,-37,10,x,
CN1CCN(C(=O)CCCN2C(=O)/C(=C/c3ccc(Cl)cc3)SC2=S)CC1,x,x,x,52*,x,0,
C(=N\N(Cc1ccccc1)c1ccccc1)/c1cccnc1,24,17,10,9,19,x,
O=C(CN1C(=O)c2cccnc2Oc2ccc(Cl)cc21)NCCCc1ccccc1,0,1,-11,28,1,x,
Cc1ccc(CNc2nc(N)c([N+](=O)[O-])c(NCc3ccccc3)n2)cc1,6,34,-6,-11,-4,x,
NC(=S)N/N=C/c1ccccc1OCc1cccc(Cl)c1,62*,27,-1,52*,11,24,
COc1ccccc1N(C)S(=O)(=O)c1ccc(C(=O)Nc2ccc(C)cc2C)cc1,x,x,x,21,x,x,
N#Cc1nc(-c2ccc(OCc3ccc(Cl)cc3)cc2)oc1N1CCOCC1,-9,29,8,55*,5,22,
CN1CCN(c2ccccc2NC(=O)c2ccc(-c3ccc(Cl)cc3Cl)o2)CC1,55*,-8,101*,56*,8,52*,Full FLuc ctr=86*
O=C(CCc1ccccc1)N/N=C/c1cc(Br)ccc1O,-9,32,-16,71*,-11,69*,Full FLuc ctr=27
COc1cc(Cl)c(C)cc1NC(=O)CC1CCCC1,-13,10,-13,-12,5,x,
CN(C)CCCNc1nc(-c2ccc(Cl)cc2)nc2ccccc12,33,-18,9,27,4,x,
COc1cc(C(=O)Nc2cccc(S(=O)(=O)NCc3ccco3)c2)cc(OC)c1OC,x,x,x,69*,x,40,Full FLuc ctr=98*
CCN(CC)c1ccc(NC(=O)c2ccc3c(c2)c(C)c(C)n3C)cc1,69*,-33,2,61*,-3,48*,Full FLuc ctr=71*
